Test results reported in ChEMBL document CHEMBL1649505, “Activity of telavancin against Staphylococcus aureus strains with various vancomycin susceptibilities in an in vitro pharmacokinetic/pharmacodynamic model with simulated endocardial vegetations” (Antimicrob Agents Chemother, 2009).
≈ marks a conversion by molar mass, not a printed value. Calls of active or inactive are those of the source. No cut-off for these calls is given here.

Columns and labels:
Staphylococcus aureus [1] = assay: microbe, parasite or virus in culture; settings: 494
[2] = Cmax in in vitro pharmacokinetic/pharmacodynamic model at 300 mg for every 8 hrs
[3] = AUC (0 to 24 hrs) in in vitro pharmacokinetic/pharmacodynamic model at 300 mg for every 8 hrs
Staphylococcus aureus [4] = assay: Antimicrobial activity against heteroresistant glycopeptide-intermediate Staphylococcus aureus 1629 by broth microdilution method; assay type: functional
In short: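 MICs determined by broth microdilution at ~5.5 log10 CFU/ml following CLSI guidelines.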

Staphylococcus aureus [5] = assay: Antimicrobial activity against glycopeptide-intermediate Staphylococcus aureus NJ992 by broth microdilution method
Staphylococcus aureus [6] = assay: microbe, parasite or virus in culture; settings: 1199
[7] = AUC (0 to 24 hrs) in in vitro pharmacokinetic/pharmacodynamic model at 10 mg/kg for every 12 hrs; assay type: ADME, organism-based; design: time < 24 hr, dose 10 mg/kg; settings: in the assay text read “every 24 hrs” for “every 12 hrs”
In short: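 Central compartment (250 ml glass in vitro PK/PD model holding simulated endocardial vegetations) sampled via injection port at 1, 4, 8, 24, 32, 48, 72 and 96 h. Drug levels measured by agar-well bioassay with Micrococcus luteus ATCC 9341 (zone sizes after 18–24 h at 35°C). Peak, half-life and AUC derived by trapezoidal method. Models run in duplicate; mean ± SD.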

Staphylococcus aureus [8] = assay: Antibacterial activity against glycopeptide-intermediate Staphylococcus aureus NJ992 assessed as bacterial load per gram in in vitro pharmacokinetic/pharmacodynamic model at 10 mg/kg administered daily after 96 hrs; assay type: functional
Staphylococcus aureus [9] = assay: Antibacterial activity against heteroresistant glycopeptide-intermediate Staphylococcus aureus 1629 assessed as decrease in bacterial load in in vitro pharmacokinetic/pharmacodynamic model at 10 mg/kg administered daily after 64 hrs; assay type: functional, organism-based; design: dose 10 mg/kg
In short: (§1)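 250-ml in vitro PK/PD model holding simulated endocardial vegetations, inoculum ~9 log10 CFU/g. Regimens simulated over 96 h: telavancin 10 mg/kg daily (peak 87.5 μg/ml, t½ 8 h) or vancomycin 1 g every 12 h (trough 10 μg/ml, t½ 6 h). Two SEVs per model removed at 0–96 h, homogenized, diluted and plated on TSA at 35°C for 18–24 h. Detection limit 2 log10 CFU/g; models in duplicate.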

Staphylococcus aureus [10] = assay: Antibacterial activity against methicillin-susceptible Staphylococcus aureus 1199 assessed as decrease in bacterial load in in vitro pharmacokinetic/pharmacodynamic model at 1 g for every 12 hrs administered daily after 96 hrs; assay type: functional, organism-based
In short: as §1

Staphylococcus aureus [11] = assay: Antibacterial activity against methicillin-susceptible Staphylococcus aureus 1199 assessed as bacterial load per gram in in vitro pharmacokinetic/pharmacodynamic model at 10 mg/kg administered daily after 96 hrs; assay type: functional
In short: as §1

Staphylococcus aureus [12] = assay: Antibacterial activity against glycopeptide-intermediate Staphylococcus aureus NJ992 assessed as decrease in bacterial load in in vitro pharmacokinetic/pharmacodynamic model at 10 mg/kg administered daily after 62 hrs; assay type: functional, organism-based; design: dose 10 mg/kg
In short: as §1

Staphylococcus aureus [13] = assay: Antibacterial activity against glycopeptide-intermediate Staphylococcus aureus NJ992 assessed as decrease in bacterial load in in vitro pharmacokinetic/pharmacodynamic model at 1 g for every 12 hrs administered daily after 96 hrs; assay type: functional, organism-based
In short: as §1

Staphylococcus aureus [14] = assay: Antibacterial activity against heteroresistant glycopeptide-intermediate Staphylococcus aureus 1629 assessed as decrease in bacterial load in in vitro pharmacokinetic/pharmacodynamic model at 1 g for every 12 hrs administered daily after 96 hrs; assay type: functional, organism-based
In short: as §1

Staphylococcus aureus [15] = assay: Antibacterial activity against methicillin-resistant Staphylococcus aureus 494 assessed as decrease in bacterial load in in vitro pharmacokinetic/pharmacodynamic model at 1 g for every 12 hrs administered daily after 96 hrs; assay type: functional, organism-based
In short: as §1

Staphylococcus aureus [16] = assay: Antibacterial activity against heteroresistant glycopeptide-intermediate Staphylococcus aureus 1629 assessed as bacterial load per gram in in vitro pharmacokinetic/pharmacodynamic model at 10 mg/kg administered daily after 96 hrs; assay type: functional
In short: as §1

[17] = AUC (0 to 24 hrs) in in vitro pharmacokinetic/pharmacodynamic model at 1 g for every 12 hrs; assay type: ADME; design: dose 1 g, time < 24 hr
In short: (§2)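 Drugs given as boluses into the central compartment of a 250-ml glass in vitro PK/PD model over 96 h. Samples taken via the injection port at 1, 4, 8, 24, 32, 48, 72 and 96 h. […] Half-life, peak and AUC derived by the trapezoidal method. Models run in duplicate; mean ± SD.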

[18] = Cmax in in vitro pharmacokinetic/pharmacodynamic model at 1 g for every 12 hrs; assay type: ADME; design: dose 1 g
In short: as §2

[19] = Half life in in vitro pharmacokinetic/pharmacodynamic model at 1 g for every 12 hrs; assay type: ADME
In short: as §2

[20] = Half life in in vitro pharmacokinetic/pharmacodynamic model at 5 mg/kg for every 24 hrs; assay type: ADME, organism-based; design: dose 5 mg/kg
In short: as §2

[21] = Cmax in in vitro pharmacokinetic/pharmacodynamic model at 5 mg/kg for every 24 hrs; assay type: ADME, organism-based; design: dose 5 mg/kg
In short: as §2

[22] = AUC (0 to 24 hrs) in in vitro pharmacokinetic/pharmacodynamic model at 5 mg/kg for every 24 hrs; assay type: ADME, organism-based; design: time < 24 hr, dose 5 mg/kg
In short: as §2

## CO[C@H]1/C=C/O[C@@]2(C)Oc3c(C)c(O)c4c(O)c(c(/C=N/N5CCN(C)CC5)c(O)c4c3C2=O)NC(=O)/C(C)=C\C=C\[C@H](C)[C@H](O)[C@@H](C)[C@@H](O)[C@@H](C)[C@H](OC(C)=O)[C@@H]1C [RIFAMPIN]
Staphylococcus aureus [1]
  MIC: 0.004 µg/mL (≈ 0.00486 µM)
[2]
  Cmax: 4900 ng/mL
[3]
  AUC at 24 h: 64.4 µg·h/mL
Staphylococcus aureus [4]
  MIC: 0.004 µg/mL (≈ 0.00486 µM)
Staphylococcus aureus [5]
  MIC: 2050 µg/mL (≈ 2490 µM)
Staphylococcus aureus [6]
  MIC: 0.004 µg/mL (≈ 0.00486 µM)

## CCCCCCCCCCNCCN[C@@]1(C)C[C@H](O[C@H]2[C@H](Oc3c4cc5cc3Oc3ccc(cc3Cl)[C@@H](O)[C@@H](NC(=O)[C@@H](CC(C)C)NC)C(=O)N[C@@H](CC(N)=O)C(=O)N[C@H]5C(=O)N[C@H]3C(=O)N[C@H](C(=O)N[C@H](C(=O)O)c5cc(O)c(CNCP(=O)(O)O)c(O)c5-c5cc3ccc5O)[C@H](O)c3ccc(c(Cl)c3)O4)O[C@H](CO)[C@@H](O)[C@@H]2O)O[C@@H](C)[C@H]1O [TELAVANCIN]
[7]
  AUC at 24 h: 969 µg·h/mL
Staphylococcus aureus [1]
  MIC: 0.125 µg/mL (≈ 0.0712 µM)
Staphylococcus aureus [8]
  CFU/g: 4.1 log10 CFU/g
Staphylococcus aureus [9]
  Activity: Active
Staphylococcus aureus [10]
  Activity: inactive
Staphylococcus aureus [11]
  CFU/g: 2.8
Staphylococcus aureus [4]
  MIC: 0.125 µg/mL (≈ 0.0712 µM)
Staphylococcus aureus [5]
  MIC: 0.5 µg/mL (≈ 0.285 µM)
Staphylococcus aureus [12]
  Activity: Active
Staphylococcus aureus [13]
  Activity: inactive
Staphylococcus aureus [14]
  Activity: inactive
Staphylococcus aureus [6]
  MIC: 0.25 µg/mL (≈ 0.142 µM)
Staphylococcus aureus [15]
  Activity: inactive
Staphylococcus aureus [16]
  CFU/g: 4.2 log10 CFU/g

## CN[C@H](CC(C)C)C(=O)N[C@H]1C(=O)N[C@@H](CC(N)=O)C(=O)N[C@H]2C(=O)N[C@H]3C(=O)N[C@H](C(=O)N[C@H](C(=O)O)c4cc(O)cc(O)c4-c4cc3ccc4O)[C@H](O)c3ccc(c(Cl)c3)Oc3cc2cc(c3O[C@@H]2O[C@H](CO)[C@@H](O)[C@H](O)[C@H]2O[C@H]2C[C@](C)(N)[C@H](O)[C@H](C)O2)Oc2ccc(cc2Cl)[C@H]1O [VANCOMYCIN]
[17]
  AUC at 24 h: 391 µg·h/mL
Staphylococcus aureus [5]
  MIC: 8 µg/mL (≈ 5.52 µM)
[18]
  Cmax: 37000 ng/mL
[19]
  half-life: 6.2 h

## GENTAMICIN [listing 1 of 2 here]
[20]
  t1/2: 3.4 h
[21]
  Cmax: 15800 ng/mL
[22]
  AUC: 63.1 µg·h/mL

## GENTAMICIN [listing 2 of 2 here]
Staphylococcus aureus [4]
  MIC: 0.25 µg/mL
